Source: PMC4338372 (FEBS Open Bio, 2015)

B1: ELMO1–727: wild type (murine) ELMO1 protein (protein)
chain: MPPPSDIVKVAIEWPGAYPKLMEIDQKKPLSAIIKEVCDGWSLANHEYFALQHADSSNFYITEKNRNEIKNGTILRLTTSPAQNAQQLHERIQSSSMDAKLEALKDLASLSRDVTFAQEFINLDGISLLTQMVESGTERYQKLQKIMKPCFGDMLSFTLTAFVELMDHGIVSWDTFSVAFIKKIASFVNKSAIDISILQRSLAILESMVLNSHDLYQKVAQEITIGQLIPHLQGTDQEIQTYTIAVINALFLKAPDERRQEMANILAQKQLRYIILTHVIRAQRAINNEMAHQLYVLQVLTFNLLEDRMMTKMDPQDQAQRDIIFELRRIAFDAESEPNNSSGSMEKRKSMYTRDYKKLGFINHVNPAMDFTQTPPGMLALDNMLYFAKHHQDAYIRIVLENSSREDKHECPFGRSSIELTKMLCEILKVGELPSETCNDFHPMFFTHDRSFEEFFCICIQLLNKTWKEMRATSEDFNKVMQVVKEQVMRALTTKPSSLDQFKSKLQNLSYTEILKIRQSERMNQEDFQSRPILELKEKIQPEILELIKQQRLNRLVEGTCFRKLNARRRQDKFWYCRLSPNHKVLHYGDLEESPQGEVPHDSLQDKLPVADIKAVVTGKDCPHMKEKGALKQNKEVLELAFSILYDSNCQLNFIAPDKHEYCIWTDGLNALLGKDMMSDLTRNDLDTLLSMEIKLRLLDLENIQIPDAPPPIPKEPSNYDFVYDCN
modifications: left off: 6His (TEV cleavable), end not stated, kept
B2: ELMO532–707: C-terminal domain of ELMO1 without the polyproline motif (protein)
chain: PILELKEKIQPEILELIKQQRLNRLVEGTCFRKLNARRRQDKFWYCRLSPNHKVLHYGDLEESPQGEVPHDSLQDKLPVADIKAVVTGKDCPHMKEKGALKQNKEVLELAFSILYDSNCQLNFIAPDKHEYCIWTDGLNALLGKDMMSDLTRNDLDTLLSMEIKLRLLDLENIQIP
modifications: left off: 6His (TEV cleavable), end not stated, kept
B3: ELMO532–727: C-terminal domain of ELMO1 with the polyproline motif (protein)
chain: PILELKEKIQPEILELIKQQRLNRLVEGTCFRKLNARRRQDKFWYCRLSPNHKVLHYGDLEESPQGEVPHDSLQDKLPVADIKAVVTGKDCPHMKEKGALKQNKEVLELAFSILYDSNCQLNFIAPDKHEYCIWTDGLNALLGKDMMSDLTRNDLDTLLSMEIKLRLLDLENIQIPDAPPPIPKEPSNYDFVYDCN
modifications: left off: 6His (TEV cleavable), end not stated, kept

Experiments:
[1] = tested on: SH3 domain of DOCK180 (SH3DOCK); test: Pull-down of 6His-ELMO1 constructs on immobilized GST-SH3DOCK; format: binding, human; conditions: bacterially expressed 6His-ELMO1; 1 h at 4 °C; anti-polyHistidine western blot
Outline: (§1)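 GST-tagged SH3 domains (Hck residues 77–141; human DOCK180 residues 9–69) and 6His-ELMO1 (wild type 1–727, 532–727 and 532–707) were made in E. coli BL21(DE3) (1 mM IPTG, LB, 3 h, 37 °C). ELMO1 was purified by Ni–NTA and gel filtration, GST fusions on glutathione resin. ELMO1 was incubated with resin-bound SH3 (1 mg/ml) for 1 h at 4 °C in pH 7.5 Hepes buffer. Beads were washed three times, eluted denaturing, and analysed by SDS–PAGE and anti-His immunoblot.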

[2] = molecular target: SH3 domain of Hck (SH3Hck) (Homo sapiens, UniProt P08631); test: Pull-down of 6His-ELMO1 constructs on immobilized GST-SH3Hck; format: binding; conditions: bacterially expressed 6His-ELMO1; 1 h at 4 °C; anti-polyHistidine western blot
Chain of SH3 domain of Hck (SH3Hck) (P08631 77-141): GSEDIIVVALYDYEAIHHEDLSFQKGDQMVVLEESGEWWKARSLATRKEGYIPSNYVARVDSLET
Outline: as §1

SH3Hck = test: Solid-phase enzyme immunoassay; format: binding; conditions: preliminary solid-phase enzyme immunoassay; data not shown
CLIP-SH3Hck = test: FRET of SNAP-ELMO1 constructs and CLIP-SH3Hck in HEK293T cells by flow cytometry; format: cell-based; conditions: HEK293T co-transfected with CLIP-SH3Hck; control CLIP-SH3Hck alone

Row | Molecule | pull-down by immobilized GST-SH3DOCK [1] | pull-down by immobilized GST-SH3Hck [2] | dissociation rate of SH3Hck (SH3Hck) | median FRET intensity compared to control cells (CLIP-SH3Hck)
1 | B1 | successfully pulled-down | successfully pulled-down | – | –
2 | B2 | efficiently pulled-down | – | – | –
3 | B3 | efficiently pulled-down | specifically pulled-down | ten-micromolar range | significantly higher median FRET intensity compared to control cells
